For series [1], the target named is T1, Broad substrate specificity ATP-binding cassette transporter ABCG2 (Homo sapiens, UniProt Q9UNQ0).
T1 sequence (Q9UNQ0 whole entry): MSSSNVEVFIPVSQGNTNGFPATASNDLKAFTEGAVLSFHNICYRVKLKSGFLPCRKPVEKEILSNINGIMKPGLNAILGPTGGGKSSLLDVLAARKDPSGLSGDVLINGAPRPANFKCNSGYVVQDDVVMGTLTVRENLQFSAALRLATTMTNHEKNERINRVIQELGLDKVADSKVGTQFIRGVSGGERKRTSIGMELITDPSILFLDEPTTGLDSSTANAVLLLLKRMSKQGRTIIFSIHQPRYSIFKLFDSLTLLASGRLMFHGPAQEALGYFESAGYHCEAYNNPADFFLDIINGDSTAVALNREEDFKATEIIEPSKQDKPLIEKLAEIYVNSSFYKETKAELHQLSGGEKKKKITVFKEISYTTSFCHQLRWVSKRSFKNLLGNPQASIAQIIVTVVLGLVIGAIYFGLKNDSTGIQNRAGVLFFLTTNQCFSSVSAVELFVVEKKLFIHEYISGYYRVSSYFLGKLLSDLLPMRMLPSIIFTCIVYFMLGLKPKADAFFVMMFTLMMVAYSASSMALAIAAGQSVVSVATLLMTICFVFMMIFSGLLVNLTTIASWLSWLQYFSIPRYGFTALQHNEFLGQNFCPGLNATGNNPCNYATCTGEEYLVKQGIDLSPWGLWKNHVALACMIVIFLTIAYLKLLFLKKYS
The series is described as follows: Reversal of human ABCG2-mediated multidrug resistance in HEK293/R482 cells assessed as fold change in mitoxantrone IC50 at 0.5 uM after 72 hrs by CCK8 assay relative to mitoxantrone IC50. Format: cell-based. Put shortly:
(§1)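 Cells were seeded at 5000/well for 24 h, then given colchicine, etoposide, mitoxantrone or topotecan ± non-toxic modulator (0.5–3.0 μM) for 72 h, with DMSO up to 0.5%. IC50 came from fitted curves (mean ± SD, three experiments). Fold-reversal = IC50 without modulator ÷ IC50 with modulator.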
(In general: Tetrazolium assays rely on reduction of a dye to a coloured formazan, in cell work by metabolically active cells.)

Series [2] relates to S1. The series is described as follows: Induction of apoptosis in human S1 cells assessed as late apoptotic cells at 10 uM incubated for 48 hrs in presence of topotecan by annexin V/propidium iodide staining based flow cytometry (reference value: 3.6%). Format: functional. Put shortly:
(§2)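 S1 cells were exposed for 48 h to DMSO, 10 μM compound, 5 μM topotecan, or 5 μM topotecan plus 10 μM compound. They were then stained with 1.25 μg/mL annexin V–FITC and 0.1 mg/mL PI for 15 min at room temperature. 10000 cells per sample were analysed by flow cytometry; three independent experiments.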
For orientation: Flow cytometry measures light scatter and fluorescence of single cells or particles in a stream.

Series [3] concerns S1. As to the kind of experiment: Induction of apoptosis in human S1 cells assessed as early apoptotic cells at 10 uM incubated for 48 hrs in presence of topotecan by annexin V/propidium iodide staining based flow cytometry (reference value: 2%). Format: functional. Put shortly: as §2
In series [4] the test system is S1. The series is described as follows: Induction of apoptosis in human S1 cells assessed as necrotic cells at 10 uM incubated for 48 hrs by annexin V/propidium iodide staining based flow cytometry (reference value: 0.2%). Format: functional. The method, boiled down: as §2
Series [5] concerns S1. The series is described as follows: Induction of apoptosis in human S1 cells assessed as late apoptotic cells at 10 uM incubated for 48 hrs by annexin V/propidium iodide staining based flow cytometry (reference value: 3.6%). Format: functional. Put shortly: as §2
Series [6] has as its system NCI-H460. As to the kind of experiment: Induction of pheophorbide A accumulation in human H460 cells at 20 uM incubated for 1 hr by FACScan flow cytometry. Format: functional, cell-based. Put shortly: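 Cells held drug-free 7 days. 3 × 10^5 cells were suspended in IMDM with 5% FCS and loaded with pheophorbide A (ex 395/em 670 nm) for 1 h, with or without LCA (20 μM for single-concentration accumulation) or Ko143 3 μM as reference. Read immediately by flow cytometry. Efflux inhibition was run over a concentration range; mean ± SD of three experiments.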

Series [7] has as its target T1, Broad substrate specificity ATP-binding cassette transporter ABCG2. The series is described as follows: Reversal of ABCG2 (unknown origin)-mediated multidrug resistance in human H460-MX20 cells assessed as fold change in mitoxantrone IC50 at 2 uM after 72 hrs by MTT assay relative to mitoxantrone IC50. Format: cell-based. The method, boiled down:
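Cells held drug-free 7 days, seeded at 5000 per well for 24 h, then exposed 72 h to mitoxantrone or topotecan dilutions with DMSO (≤0.5%), LCA 0.5–3.0 μM, or Ko143 1.0 μM. Viability was read by MTT. IC50 came from fitted dose-response curves of three independent experiments. Fold-reversal = IC50 without modulator divided by IC50 with modulator.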

Series [8] relates to NCI-H460. The series is described as follows: Effect on mitoxantrone-induced cytotoxicity against human H460 cells assessed as change in mitoxantrone IC50 at 3 uM after 72 hrs by MTT assay relative to mitoxantrone IC50. Format: functional. The method, boiled down:
(§3)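 Parental S1 colon and H460 lung cancer cells were exposed for 72 h to a mitoxantrone or topotecan concentration series, with or without modulator at 0.5–3.0 μM, and read by MTT. Fold-reversal is IC50 without modulator divided by IC50 with modulator, taken from dose-response curves of three independent experiments.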

In series [9] the test system is NCI-H460. The series is described as follows: Effect on mitoxantrone-induced cytotoxicity against human H460 cells assessed as fold change in mitoxantrone IC50 at 2 uM after 72 hrs by MTT assay relative to mitoxantrone IC50. Format: functional. The method, boiled down: as §3
Series [10] has as its target T1, Broad substrate specificity ATP-binding cassette transporter ABCG2. The series is described as follows: Reversal of ABCG2 (unknown origin)-mediated multidrug resistance in human S1-M1-80 cells assessed as fold-change in topotecan IC50 at 3 uM after 72 hrs by MTT assay relative to topotecan IC50. Format: cell-based. The settings on record: s1-m1-80, 72 h. The method, boiled down: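 MTT readout in S1-M1-80 colon cancer cells (mitoxantrone-selected, held in 80 μM mitoxantrone, then drug-free 7 days before assay). Cells were seeded at 5000/well for 24 h, then given increasing mitoxantrone or topotecan with DMSO or non-toxic modulator for 72 h at 37 °C. IC50 came from fitted dose-response curves (at least three independent experiments). Fold-reversal = IC50 without modulator ÷ IC50 with modulator.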

The target is the same in series [11]. As to the kind of experiment: Reversal of human ABCG2-mediated multidrug resistance in HEK293/R482 cells assessed as fold-change in topotecan IC50 at 0.5 uM after 72 hrs by CCK8 relative to topotecan IC50. Format: cell-based. The method, boiled down: as §1
For series [12], the system named is HEK293. As to the kind of experiment: Effect on mitoxantrone-induced cytotoxicity against HEK293 cells assessed as fold change in mitoxantrone IC50 at 1 uM after 72 hrs by CCK8 assay relative to mitoxantrone IC50. Format: cell-based. Conditions: human, hek293, 72 h. Put shortly: (§4)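 Reversal assay in parental pcDNA-HEK293 and transfected HEK293 lines (ABCB1 for colchicine, ABCC1 for etoposide, ABCG2 for mitoxantrone/topotecan). Substrate drug series was given with or without nontoxic modulator (0.5, 1.0, 2.0 or 3.0 μM) for 72 h, with a CCK-8 read-out. Fold-reversal is substrate IC50 without modulator divided by IC50 with modulator. Three independent experiments.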

Series [13] has as its system HEK293. As to the kind of experiment: Effect on Colchicine-induced cytotoxicity against HEK293 cells assessed as fold change in colchicine IC50 at 0.5 uM after 72 hrs by CCK8 assay relative to colchicine IC50. Format: cell-based. The settings on record: human, hek293, 72 h. The method, boiled down:
as §4

For series [14], the target named is T1, Broad substrate specificity ATP-binding cassette transporter ABCG2. The series is described as follows: Reversal of human ABCG2-mediated multidrug resistance in HEK293/R482 cells assessed as potentiation of topotecan-induced cytotoxicity after 72 hrs by CCK8 assay. Format: cell-based. The method, boiled down:
as §1

The target is the same in series [15]. The series is described as follows: Reversal of human ABCG2-mediated multidrug resistance in HEK293/R482 cells assessed as potentiation of mitoxantrone-induced cytotoxicity after 72 hrs by CCK8 assay. Format: cell-based. The method, boiled down:
as §1

Active and inactive are the calls of the source. No cut-off for these calls is given here.

On to `C=CC(C)(C)c1cc(/C=C/C(=O)c2ccc(O)cc2)c(OC)cc1O` [LICOAGROCHACONE A], for which the “fold change (FC)” value was determined as 2.7 in series [1]; 15.5 in series [7]; 1.1 in the series on NCI-H460 [8]; 1.1 in the series with NCI-H460 [9]; 32.7 in [10]; 2.2 in series [11]. Further, the “fold change (FC)” value in the series with HEK293 [12] and with HEK293 [13] was 1 in each case. Besides, the Activity in the series with S1 [2] is given as 22.5%; with S1 [3], 30.3%; in the series on S1 [4] it was 0.2%; in the series with S1 [5], 2.7%; in series [14], “Dose-dependent effect”; in series [15], “Dose-dependent effect”. For the same compound, in the series with NCI-H460 [6], the result was inactive.

Source of the values: ChEMBL document CHEMBL4627381, “Licochalcone A Selectively Resensitizes ABCG2-Overexpressing Multidrug-Resistant Cancer Cells to Chemotherapeutic Drugs” (J Nat Prod, 2020).
